This is an account of results in PubChem BioAssay AID775 (SRMLSC, 2007).

Hit rate of the full screen: of about 130,000 compounds, about 900 (0.69%) were called active.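 Rule for the calls: active = inhibition above a set limit, placed 3 SD over the median of all compounds (cut at about 26% in these data); inactive = the rest.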 The entries come from a sample that favours actives as a whole.

The nature of the assay: compounds extending yeast replicative lifespan, primary screen, S. cerevisiae, OD615 (AID 775).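 Note: 0% = nicotinamide-treated wells and 100% = cells grown without nicotinamide.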 The following applies: S. cerevisiae growth with nicotinamide, at 10 µM, stronger effect = higher value, deaD strain in restrictive glucose medium. In outline:
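Buffer or medium: CSMM-D glucose medium, restrictive; test system: modified budding yeast, DeaD strain; compound: single dose 10 µM compound, 0.25% DMSO; schedule: culture preincubation 4 h, compound exposure 48 h, both 30 °C; detection: optical density (absorbance) at 615 nm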
On to `Cc1ccc(SCCC(=O)NC(C(C)C)C(C)C)cc1`, for which the inhibition of the nicotinamide effect is 1.38% (inactive).
Under `Cc1ccc(C)c2[nH]c(=O)c(CCNC(=O)c3cccs3)cc12` stands -0.37% (inactive); under `Cn1cc([N+](=O)[O-])c(C(=O)Nc2cnn(Cc3ccc(F)cc3)c2)n1`, 10.4% (inactive).
Under `COc1ccc(C)cc1NC(=O)C(OC(=O)c1cccc(S(=O)(=O)N(C)c2ccccc2)c1)c1ccccc1` (stereo unspecified) stands -5.56% (inactive); under `CCN(CC)CCn1c(/N=C/c2cc(Br)ccc2O)nc2ccccc21`, 37.7% (active); under `COc1ccc(C(CC(=O)Nc2ccc(C)cc2)NC(=O)C(F)(F)F)cc1` (stereo unspecified), -0.39% (inactive).
As for `Cc1nnc(NC(=O)/C=C/c2ccco2)s1`, the figure is -3.6% (inactive); as for `Cc1cccc(C(=O)c2cccc(C)c2)c1`, -6.29% (inactive); as for `O=C(Cc1ccccc1)NNC1CC(=O)N(c2ccc(Br)cc2)C1=O` (stereo unspecified), -4.42% (inactive).
Take `Cn1c(=O)c(Sc2ccc(Cl)cc2)c(O)c2ccccc21`: the inhibition of the nicotinamide effect was 29.7% (active).
In the case of `Cc1cc(Cl)ccc1NC(=S)NCCCN1CCCC1=O`, the inhibition of the nicotinamide effect was 3.7% (inactive).
Under `O=C(CSc1ccccn1)Nc1nc2c(ccc3ccccc32)s1` stands -4.27% (inactive).
Under `COC(=O)c1ccc(NC(=O)Nc2ccc(C)cc2)cc1` stands -13.6% (inactive); under `C/C(=N/NC(=O)c1ccc(Br)o1)c1ccc(C)o1`, -2.27% (inactive); under `Cc1c(C2=CCN(S(=O)(=O)c3ccc(Cl)cc3)CC2)c2ccccc2n1C`, 2.05% (inactive).
Under `Cc1nccn1CC(=O)N/N=C/c1ccc(O)c(O)c1` stands 0.31% (inactive); under `CC(=O)c1cc(C#N)c(SCC(=O)C(C)(C)C)nc1C`, -19% (inactive); under `COc1ccc(-c2cc(C(F)(F)F)nc(SCC(=O)Nc3ccc4c(c3)OCO4)n2)cc1OC`, 3.91% (inactive).
Consider `CCC(=NC1CC(C)(C)NC(C)(C)C1)C1=C(O)CC(C)(C)CC1=O`, for which the inhibition of the nicotinamide effect was 36.4% (active).
Under `CCOC12CC(C)(C)CC(C)(CC3=C1C(=O)CC(C)(C)C3)C2` (stereo unspecified) stands 7.4% (inactive); under `Cc1ccc2c(CC(=O)NCc3cccs3)coc2c1`, -1.73% (inactive); under `O=C(/C=C/c1cccc([N+](=O)[O-])c1)NCCSCc1ccco1`, -4.01% (inactive).
As to `Cc1nc2ccccc2n1CC(=O)N/N=C/c1cccs1`, the inhibition of the nicotinamide effect was 2.27% (inactive).
Under `O=C(/C=C/NCc1ccc(F)cc1)c1ccccc1` stands 26.6% (active); under `CSCc1ccc(C(=O)Nc2cc(C)cc(C)c2)cc1`, 1.95% (inactive); under `Cc1nc2c(C(=O)NCc3cccs3)cnn2c(C)c1Cc1ccc(F)cc1`, 7.32% (inactive).
Regarding `COc1ccc(-c2cc(C(F)(F)F)nc(S(C)(=O)=O)n2)cc1OC`, the inhibition of the nicotinamide effect is 48.9% (active).
As for `COc1ccc(C(CC(=O)c2ccccc2)S(=O)(=O)c2ccccc2)cc1` (stereo unspecified), the figure is -1.04% (inactive).
As for `CC1Cc2ccccc2N1C(=O)CSc1nc2ccccc2o1` (stereo unspecified), the figure is -13.2% (inactive); as for `COCC(C)N=CC1=C(O)CC(C)(C)CC1=O` (stereo unspecified), -1.64% (inactive).
Under `Cc1sc(NC(=S)NC(=O)c2cccs2)nc1-c1ccc(CC(C)C)cc1` stands -13.7% (inactive); under `COc1cc(OC)c(-n2c(C)cc(C=O)c2C)cc1Cl`, 39.8% (active); under `COc1ccc(C(=O)COC(=O)c2ccc3ccccc3n2)cc1`, -4.94% (inactive).
Regarding `O=C(Nc1ccc2ccccc2c1)/C(=C\c1ccc2c(c1)OCO2)NC(=O)c1ccco1`, the inhibition of the nicotinamide effect is 2.64% (inactive).
Under `COc1ccc(CNc2ccc3c(c2)CCC3)cc1OC` stands -10.1% (inactive).
Under `O=C(NC(CC(=O)N1CCN(c2ccccc2)CC1)c1ccccc1)c1ccccc1Cl` (stereo unspecified) stands 35.4% (active); under `O=c1c2ccccc2nc(CSc2nnnn2-c2ccccc2)n1-c1ccccc1`, -5.7% (inactive).
Under `O=C(NC(=O)c1ccccc1)NC(=O)c1ccccc1` stands -15.8% (inactive); under `CCC1=NN(C(=O)Cc2ccc([N+](=O)[O-])cc2)C(O)(c2ccc(Br)cc2)C1` (stereo unspecified), 3.83% (inactive).
As to `CN(C)C(CNC(=O)c1ccc(S(=O)(=O)NCc2ccco2)cc1)c1ccccc1` (stereo unspecified), the inhibition of the nicotinamide effect is 3.63% (inactive).
As for `Cn1c2ccccc2c(=O)c2c(=O)n(Cc3ccco3)c(COc3ccccc3)nc21`, the figure is 17.5% (inactive); as for `Cc1cc(/C=C2/NC(=O)NC2=O)c(C)n1-c1cccnc1`, -0.65% (inactive); as for `CCOC(=O)c1c(NC(=O)Cn2nc(C(F)(F)F)cc2C)sc2c1CCC2`, -3.99% (inactive).
Under `CC(=O)Nc1ccc(S(=O)(=O)NC2(C(F)(F)F)C(=O)Nc3c2c(=O)[nH]c(=O)n3Cc2ccccc2)cc1` (stereo unspecified) stands 2.33% (inactive); under `O=C(/C=C/c1ccccc1[N+](=O)[O-])NCC1CCCO1` (stereo unspecified), 1.94% (inactive).
Under `NC(=S)N/N=C/c1coc2cc(Cl)ccc2c1=O` stands 38.1% (active).
Consider `COC(=O)c1cn(C)c2ccc(S(=O)(=O)N3CC(C)CC(C)C3)cc2c1=O` (stereo unspecified), for which the inhibition of the nicotinamide effect was -19.7% (inactive).
Under `Cc1ccccc1C(OCCN(C)C)C1CCCCC1` (stereo unspecified) stands -0.42% (inactive); under `COc1ccc(NC(=O)/C(Cl)=C(/Cl)S(=O)Cc2ccc(C)cc2)cn1` (stereo unspecified), 45.5% (active).
As to `CCC(NC(=O)c1ccccc1NC(=O)c1ccccc1)C(=O)NNC(=O)CSc1nc2ccccc2o1` (stereo unspecified), the inhibition of the nicotinamide effect was -3.91% (inactive).
`CC(=O)c1c(O)cc2n(c1=O)-c1ccc(Cl)cc1C2(C)C`: the inhibition of the nicotinamide effect was 50.9% (active).
Under `CCN(CC)S(=O)(=O)c1cccc(-c2n[nH]c(=S)n2/N=C/c2ccc(C(=O)OC)cc2)c1` stands -2.04% (inactive); under `Cc1cc(C(=O)NNC(=S)Nc2ccccc2C)cs1`, 4.51% (inactive); under `O=C(OC1CCOC1=O)c1cccc(S(=O)(=O)Nc2ccc(F)cc2)c1` (stereo unspecified), 1.4% (inactive).
Under `Cc1cc(O)ccc1NC1=CC(=O)CC(C)(C)C1` stands 11.5% (inactive); under `CCOc1ccc2nc(C(=O)N3CCCC(C)C3)sc2c1` (stereo unspecified), -4.7% (inactive).
Under `COc1ccc(COC(=O)N/N=C(\C)CC(=O)Nc2ccc(Cl)cc2)cc1` stands -3.92% (inactive); under `O=C1OC(c2ccc(Cl)cc2)=N/C1=C\c1cccnc1`, 20.7% (inactive).
For `COc1ccc(NS(=O)(=O)c2ccc(NC(=S)NC(=O)/C=C/c3ccc(C)cc3)cc2)nn1`, the inhibition of the nicotinamide effect is -1.4% (inactive).
As for `Cc1ccc2sc(NNC(=O)c3ccc4c(c3)OCCO4)nc2c1C`, the figure is 0% (inactive).
As for `Cc1cccc(NC(=O)/C=C/c2ccc3c(c2)OCO3)n1`, the figure is -5.25% (inactive); as for `COC(=O)C1=CN(C)C=C(C(=O)OC)C1c1ccc(Cl)cc1Cl`, -5.36% (inactive); as for `COc1ccc(S(=O)(=O)Nc2c(C)n(C)n(-c3ccccc3)c2=O)cc1`, -9.71% (inactive).
Under `Cc1ccc2nc(-c3cccnc3)c(NC3CCCC3)n2c1` stands -2.42% (inactive).
Turning to `CCOC(=O)N1CCN(C(c2cccnc2)c2ccc3cccnc3c2O)CC1` (stereo unspecified), the inhibition of the nicotinamide effect was -7.28% (inactive).
Turning to `Cc1cccc(N=C2NN=C(c3c[nH]c4ccccc34)CS2)c1`, the inhibition of the nicotinamide effect is 5.95% (inactive).
As to `CCOC(=O)C1CCN(C(=O)/C=C/c2cc(OC)c(OC)c(OC)c2)CC1`, the inhibition of the nicotinamide effect was -0.86% (inactive).
Under `COCCn1c(=O)[nH]c(=O)c2cc(C(=O)c3cc(OC)ccc3O)cnc21` stands -5.05% (inactive).
Under `CC(CC(=O)N1CCN(c2ccccc2)CC1)c1ccccc1` (stereo unspecified) stands -11.3% (inactive).
As for `CCCc1nc2c(c(=O)c3ccccc3n2C)c(=O)n1C1CCCCCC1`, the figure is 47.5% (active); as for `O=C(/C=C\NCC(=O)c1ccccc1)c1ccccc1`, 3.73% (inactive).
Consider `Nc1nc(SCC(=O)NNc2c(Cl)cc(Cl)cc2Cl)n[nH]1`, for which the inhibition of the nicotinamide effect was 1.57% (inactive).
Under `COc1cc(NC(=S)NNC(=O)CC(C)C)c(OC)cc1Cl` stands 0.62% (inactive).
Under `CC1CN(S(=O)(=O)c2ccc(C(=O)Nc3sccc3C(N)=O)cc2)CC(C)O1` (stereo unspecified) stands 0.65% (inactive).
As for `O=C(CS(=O)(=O)Cc1ccccc1)NCC1CCCO1` (stereo unspecified), the figure is 46.3% (active); as for `CC(C)(C)OC(=O)N/N=C/c1ccc(C(=O)O)cc1`, -2.34% (inactive); as for `CC(C)C(C)(C#N)NC(=O)CSc1nc2scc(-c3ccccc3)c2c(=O)[nH]1` (stereo unspecified), 7.12% (inactive).
In the case of `O=C(Cc1cccc2ccccc12)NCCC1=CCCCC1`, the inhibition of the nicotinamide effect was 10.1% (inactive).
As for `O=C(c1cccc(S(=O)(=O)N2CCOCC2)c1)N1CCOCC1`, the figure is 4.86% (inactive).
Under `COc1ccc(C2=NOC(COC(=O)c3ccc4ccccc4n3)C2)cc1` (stereo unspecified) stands -3.92% (inactive); under `Cc1ccc(C(=O)OCc2nc(N)nc(Nc3ccccc3C)n2)cc1`, -3.73% (inactive).
